Measurements reported in ChEMBL document CHEMBL1144684, “Evaluation of a series of naphthamides as potent, orally active vascular endothelial growth factor receptor-2 tyrosine kinase inhibitors” (J Med Chem, 2008).
Active and inactive are the calls of the source. The calls are words filed in the database; no cut-off is given here.

Legend:
[1] = system: Rattus norvegicus; assay: Inhibition of VEGF-induced angiogenesis in VEGF-soaked disk implanted in Sprague-Dawley rat cornea assessed as number of blood vessels intersecting the midpoint between disk and limbus after 7 days; assay type: functional; conditions: 168 h
[2] = target: Hepatocyte growth factor receptor (Homo sapiens, UniProt P08581); assay: Inhibition of c-Met
[3] = system: Liver microsomes; assay: Metabolic stability assessed as covalent binding in absence of NADPH in human liver microsomes at 10 uM after 1 hr; assay type: ADME, Microsome
Summary of the method: (§1)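 14C-labelled compound at 10 µM with human or rat liver microsomes (1 mg/mL) in 0.1 M potassium phosphate pH 7.4, with or without 1 mM NADPH and 1 mM glutathione, 60 min; quenched with ice-cold acetonitrile. Pellet washed with 80% methanol and ethanol/ether, solubilized, protein by BCA, radioactivity by scintillation counting.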

[4] = Oral bioavailability in Sprague-Dawley rat at 2 mg/kg; assay type: ADME, organism-based; conditions: in vivo
Summary of the method: (§2)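 Male Sprague–Dawley rats dosed iv at 0.5 mg/kg as DMSO solution or po at 2 mg/kg as suspension in 100% OraPlus. Serial jugular blood, plasma LC-MS/MS quantitation, noncompartmental analysis.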

[5] = target: T1, Aurora kinase A (Homo sapiens, UniProt O14965); assay: Inhibition of Aurora A
T1 sequence (O14965 whole entry): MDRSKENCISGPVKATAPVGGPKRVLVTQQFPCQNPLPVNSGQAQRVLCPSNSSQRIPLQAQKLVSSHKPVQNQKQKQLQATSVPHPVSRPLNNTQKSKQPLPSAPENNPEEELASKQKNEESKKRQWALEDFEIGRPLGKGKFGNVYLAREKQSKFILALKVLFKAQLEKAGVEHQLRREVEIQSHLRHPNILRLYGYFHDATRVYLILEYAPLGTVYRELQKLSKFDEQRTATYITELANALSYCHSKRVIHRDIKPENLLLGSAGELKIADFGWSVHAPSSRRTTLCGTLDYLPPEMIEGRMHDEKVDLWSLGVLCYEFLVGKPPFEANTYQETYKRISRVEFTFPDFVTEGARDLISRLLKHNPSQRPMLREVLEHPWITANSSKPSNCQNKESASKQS

[6] = target: Angiopoietin-1 receptor (Homo sapiens, UniProt Q02763); assay: Inhibition of Tie2
[7] = Intrinsic clearance in human liver microsomes at 1 uM; assay type: ADME, Microsome; conditions: read-out: Stability
Summary of the method: (§3)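 Human or rat liver microsomes (0.25 mg protein/mL) with 1 mM NADPH, 2 mM MgCl2 in 50 mM potassium phosphate pH 7.4 at 37 °C; compound 1 µM final. Sampled 0–40 min into acetonitrile, LC-MS/MS; ln % remaining vs time slope gives T1/2; CLint = (0.693/T1/2)/0.25 mg/mL.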

[8] = target: Macrophage colony-stimulating factor 1 receptor (Homo sapiens) (UniProt P07333); assay: Inhibition of c-fms
[9] = system: HUVEC; assay: Inhibition of VEGF-induced proliferation of HUVEC; assay type: functional, cell-based; conditions: Homo sapiens
[10] = system: Liver microsomes; assay: Metabolic stability assessed as covalent binding in presence of NADPH in human liver microsomes at 10 uM after 1 hr; assay type: ADME, Microsome; summary of the method: as §1
[11] = Tmax in Sprague-Dawley rat at 2 mg/kg, po; assay type: ADME, organism-based; design: dose 2 mg/kg, route oral; conditions: in vivo; summary of the method: as §2
[12] = target: Vascular endothelial growth factor receptor 3 (Homo sapiens) (UniProt P35916); assay: Inhibition of human VEGFR3
[13] = Clearance in Sprague-Dawley rat at 1 mg/kg, iv; assay type: ADME, organism-based; design: dose 1 mg/kg, route intravenous; conditions: in vivo
Summary of the method: (§4)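 Male Sprague–Dawley rats dosed iv via femoral vein as DMSO solution (1 or 0.5 mg/kg) or po by gavage as OraPlus suspension (pH 2.0–2.2 with methanesulfonic acid; 10 or 2 mg/kg). Serial jugular blood over 12–24 h; plasma acetonitrile precipitation, LC-MS/MS (MRM) with internal standard; noncompartmental parameters.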

[14] = Volume of distribution at steady state in Sprague-Dawley rat at 1 mg/kg, iv; assay type: ADME, organism-based; design: dose 1 mg/kg, route intravenous; conditions: in vivo, read-out: Vdss
Summary of the method: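 Male Sprague–Dawley rats given 1 mg/kg iv via femoral vein as DMSO solution or 10 mg/kg by oral gavage as OraPlus suspension, pH adjusted to 2.0–2.2 with methanesulfonic acid. Serial jugular blood over 12–24 h; plasma protein-precipitated with acetonitrile, quantified by LC-MS/MS (MRM) with internal standard; noncompartmental parameters.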

[15] = Half life in Sprague-Dawley rat at 1 mg/kg, iv; assay type: ADME, organism-based; design: dose 1 mg/kg, route intravenous; conditions: in vivo; summary of the method: as §4
[16] = system: Liver microsomes; assay: Metabolic stability assessed as covalent binding in presence of NADPH and GSH in human liver microsomes at 10 uM after 1 hr; assay type: ADME, Microsome; summary of the method: as §1
[17] = target: Tyrosine-protein kinase Lyn (Homo sapiens, UniProt P07948); assay: Inhibition of Lyn
[18] = system: HUVEC; assay: Selectivity of IC50 for VEGF-induced proliferation over IC50 for bFGF-induced proliferation of HUVEC; assay type: functional, Homo sapiens
Summary of the method: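 HUVECs were seeded at 3000 cells/well in DMEM/10% FBS with pen/strep and cultured for 22 h. They were preincubated 2 h with serially diluted compound, then stimulated with 50 ng/mL VEGF or 20 ng/mL bFGF for 72 h at 37 °C, 5% CO2. Cells were washed, frozen at -70 °C and stained with CyQuant. IC50s came from a four-parameter logistic fit, averaged over ≥2 experiments; the VEGF IC50 was compared against the bFGF IC50.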

[19] = target: Vascular endothelial growth factor receptor 2 (Homo sapiens, UniProt P35968)
[20] = target: Aurora kinase B (Homo sapiens, UniProt Q96GD4); assay: Inhibition of Aurora B
[21] = AUC in VEGF-soaked disk implanted in Sprague-Dawley rat; assay type: ADME, organism-based; conditions: plasma
[22] = Cmax in VEGF-soaked disk implanted in Sprague-Dawley rat; assay type: ADME, organism-based; conditions: in vivo
[23] = target: Vascular endothelial growth factor receptor 1 (Homo sapiens, UniProt P17948); assay: Inhibition of human VEGFR1
[24] = Aqueous solubility in 0.01 N Hcl; assay type: physicochemical
[25] = system: HUVEC; assay: Inhibition of bFGF-induced proliferation of HUVEC; assay type: functional, cell-based; conditions: Homo sapiens
Summary of the method: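 HUVEC seeded at 3000/well in DMEM with 10% FBS, 22 h; 2 h preincubation with serial compound dilutions, then 50 ng/mL VEGF or 20 ng/mL bFGF for 72 h at 37 °C. Freeze–thaw, CyQuant DNA dye read-out; IC50 by four-parameter logistic fit, averaged over ≥2 experiments.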

[26] = AUC (0 to infinity) in Sprague-Dawley rat at 2 mg/kg, po; assay type: ADME, organism-based; design: time infinity, dose 2 mg/kg, route oral; conditions: plasma; summary of the method: as §4
[27] = target: Mast/stem cell growth factor receptor Kit (Homo sapiens) (UniProt P10721); assay: Inhibition of c-Kit
[28] = target: Platelet-derived growth factor receptor alpha (Homo sapiens) (UniProt P16234); assay: Inhibition of PDGFRalpha
[29] = system: Liver microsomes; assay: Metabolic stability assessed as covalent binding in presence of NADPH in rat liver microsomes at 10 uM after 1 hr; assay type: ADME, Microsome; summary of the method: as §1
[30] = system: Liver microsomes; assay: Metabolic stability assessed as covalent binding in absence of NADPH in rat liver microsomes at 10 uM after 1 hr; assay type: ADME, Microsome; summary of the method: as §1
[31] = Intrinsic clearance in rat liver microsomes at 1 uM; assay type: ADME, Microsome; conditions: read-out: Stability; summary of the method: as §3
[32] = Cmax in Sprague-Dawley rat at 2 mg/kg, po; assay type: ADME, organism-based; design: dose 2 mg/kg, route oral; conditions: in vivo; summary of the method: as §4
[33] = system: Liver microsomes; assay: Metabolic stability assessed as covalent binding in presence of NADPH and GSH in rat liver microsomes at 10 uM after 1 hr; assay type: ADME, Microsome; summary of the method: as §1
[34] = system: Mus musculus; assay: Inhibition of VEGF-induced vascular permeability in HEK293 cells expressing mouse recombinant VEGF implanted in CD1 nu/nu mouse assessed as Matrigel plug at 3 mg/kg, po after 6 hrs; assay type: functional, organism-based; design: dose 3 mg/kg
Summary of the method: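 HEK293 cells expressing murine VEGF (or vector) suspended in Matrigel, injected sc ventrally into CD-1 nu/nu mice. At 24 h, single oral gavage dose as OraPlus suspension; 6 h later Evans blue quantified in 1 cm2 skin over plug; plasma level taken at 6 h; n = 5/group.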

[35] = target: Tyrosine-protein kinase Lck (Homo sapiens, UniProt P06239); assay: Inhibition of Lck
[36] = Half life in Sprague-Dawley rat at 0.5 mg/kg, iv; assay type: ADME, organism-based; design: dose 0.5 mg/kg, route intravenous; conditions: in vivo; summary of the method: as §4
[37] = Volume of distribution at steady state in Sprague-Dawley rat at 0.5 mg/kg, iv; assay type: ADME, organism-based; design: dose 0.5 mg/kg, route intravenous; conditions: in vivo, read-out: Vdss; summary of the method: as §2
[38] = Clearance in Sprague-Dawley rat at 0.5 mg/kg, iv; assay type: ADME, organism-based; design: dose 0.5 mg/kg, route intravenous; conditions: in vivo; summary of the method: as §4

Sequence of Vascular endothelial growth factor receptor 2 (P35968 whole entry): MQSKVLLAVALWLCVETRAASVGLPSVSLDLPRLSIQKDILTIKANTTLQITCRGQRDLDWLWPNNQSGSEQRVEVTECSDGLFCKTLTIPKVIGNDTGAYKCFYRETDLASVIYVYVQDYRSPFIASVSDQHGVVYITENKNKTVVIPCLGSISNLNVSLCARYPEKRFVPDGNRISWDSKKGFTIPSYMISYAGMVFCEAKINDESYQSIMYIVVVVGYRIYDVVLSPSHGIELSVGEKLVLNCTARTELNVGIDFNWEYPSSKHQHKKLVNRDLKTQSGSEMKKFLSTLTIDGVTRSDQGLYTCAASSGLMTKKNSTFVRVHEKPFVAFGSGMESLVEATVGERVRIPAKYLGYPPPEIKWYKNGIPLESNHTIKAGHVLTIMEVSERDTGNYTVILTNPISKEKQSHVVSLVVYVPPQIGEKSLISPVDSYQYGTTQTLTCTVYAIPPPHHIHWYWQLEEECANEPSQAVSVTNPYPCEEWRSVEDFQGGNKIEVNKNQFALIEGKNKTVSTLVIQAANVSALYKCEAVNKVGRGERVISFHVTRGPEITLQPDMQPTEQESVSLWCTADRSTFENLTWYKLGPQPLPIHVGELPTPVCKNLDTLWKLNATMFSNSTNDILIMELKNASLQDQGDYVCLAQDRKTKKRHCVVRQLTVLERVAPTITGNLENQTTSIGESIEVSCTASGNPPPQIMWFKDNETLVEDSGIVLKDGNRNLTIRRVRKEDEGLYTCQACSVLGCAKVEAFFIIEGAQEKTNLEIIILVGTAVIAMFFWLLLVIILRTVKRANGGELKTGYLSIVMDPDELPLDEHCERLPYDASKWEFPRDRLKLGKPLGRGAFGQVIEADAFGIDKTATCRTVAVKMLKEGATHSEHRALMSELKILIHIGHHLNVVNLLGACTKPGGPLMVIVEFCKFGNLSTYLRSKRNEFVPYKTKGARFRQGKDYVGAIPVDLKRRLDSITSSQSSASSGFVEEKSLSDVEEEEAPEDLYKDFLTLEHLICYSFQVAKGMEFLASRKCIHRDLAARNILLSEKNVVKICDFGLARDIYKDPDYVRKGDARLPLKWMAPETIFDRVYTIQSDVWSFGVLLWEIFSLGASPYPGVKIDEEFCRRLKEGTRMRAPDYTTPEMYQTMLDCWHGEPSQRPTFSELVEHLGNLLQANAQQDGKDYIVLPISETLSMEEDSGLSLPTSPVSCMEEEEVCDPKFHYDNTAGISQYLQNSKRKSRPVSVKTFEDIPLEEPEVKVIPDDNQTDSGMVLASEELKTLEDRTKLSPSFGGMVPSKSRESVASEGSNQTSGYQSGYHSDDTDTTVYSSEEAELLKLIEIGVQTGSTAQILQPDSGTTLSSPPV
Sequence of Angiopoietin-1 receptor (Q02763 whole entry): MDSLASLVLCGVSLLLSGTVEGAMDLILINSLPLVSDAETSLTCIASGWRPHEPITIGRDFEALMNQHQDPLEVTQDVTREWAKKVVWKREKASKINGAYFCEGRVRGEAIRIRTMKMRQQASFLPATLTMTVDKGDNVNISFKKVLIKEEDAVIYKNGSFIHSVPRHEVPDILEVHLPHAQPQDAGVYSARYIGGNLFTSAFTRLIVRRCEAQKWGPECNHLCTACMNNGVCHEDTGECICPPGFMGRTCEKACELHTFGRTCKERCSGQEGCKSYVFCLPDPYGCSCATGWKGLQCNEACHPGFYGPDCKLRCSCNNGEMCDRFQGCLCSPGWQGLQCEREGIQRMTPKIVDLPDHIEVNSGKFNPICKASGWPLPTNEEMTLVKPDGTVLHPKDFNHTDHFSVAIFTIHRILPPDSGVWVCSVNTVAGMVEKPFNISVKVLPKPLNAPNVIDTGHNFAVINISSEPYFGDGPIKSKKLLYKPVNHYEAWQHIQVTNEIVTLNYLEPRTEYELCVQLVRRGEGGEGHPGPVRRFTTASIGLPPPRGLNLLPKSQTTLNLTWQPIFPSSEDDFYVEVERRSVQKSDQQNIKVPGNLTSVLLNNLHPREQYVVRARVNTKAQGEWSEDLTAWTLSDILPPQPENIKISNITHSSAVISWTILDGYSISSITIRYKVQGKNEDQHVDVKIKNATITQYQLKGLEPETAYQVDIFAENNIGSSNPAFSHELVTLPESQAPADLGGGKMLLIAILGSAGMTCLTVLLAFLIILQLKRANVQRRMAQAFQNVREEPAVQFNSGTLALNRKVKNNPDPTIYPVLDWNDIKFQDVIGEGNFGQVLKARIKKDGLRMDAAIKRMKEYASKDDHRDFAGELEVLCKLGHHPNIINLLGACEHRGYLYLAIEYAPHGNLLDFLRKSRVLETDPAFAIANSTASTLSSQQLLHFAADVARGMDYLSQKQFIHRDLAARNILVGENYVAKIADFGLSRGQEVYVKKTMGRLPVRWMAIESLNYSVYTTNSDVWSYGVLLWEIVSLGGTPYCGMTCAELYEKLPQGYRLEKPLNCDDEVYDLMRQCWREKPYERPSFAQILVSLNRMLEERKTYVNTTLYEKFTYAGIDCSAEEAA
Sequence of Aurora kinase B (Q96GD4 whole entry): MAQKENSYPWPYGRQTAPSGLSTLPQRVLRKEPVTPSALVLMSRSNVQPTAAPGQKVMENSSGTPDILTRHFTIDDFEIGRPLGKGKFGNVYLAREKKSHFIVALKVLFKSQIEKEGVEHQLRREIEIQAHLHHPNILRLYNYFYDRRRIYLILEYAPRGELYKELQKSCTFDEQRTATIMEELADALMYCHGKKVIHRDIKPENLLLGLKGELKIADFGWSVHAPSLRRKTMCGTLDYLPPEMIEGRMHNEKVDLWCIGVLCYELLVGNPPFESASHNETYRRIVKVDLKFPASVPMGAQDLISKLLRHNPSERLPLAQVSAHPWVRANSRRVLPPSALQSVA
Sequence of Hepatocyte growth factor receptor (P08581 whole entry): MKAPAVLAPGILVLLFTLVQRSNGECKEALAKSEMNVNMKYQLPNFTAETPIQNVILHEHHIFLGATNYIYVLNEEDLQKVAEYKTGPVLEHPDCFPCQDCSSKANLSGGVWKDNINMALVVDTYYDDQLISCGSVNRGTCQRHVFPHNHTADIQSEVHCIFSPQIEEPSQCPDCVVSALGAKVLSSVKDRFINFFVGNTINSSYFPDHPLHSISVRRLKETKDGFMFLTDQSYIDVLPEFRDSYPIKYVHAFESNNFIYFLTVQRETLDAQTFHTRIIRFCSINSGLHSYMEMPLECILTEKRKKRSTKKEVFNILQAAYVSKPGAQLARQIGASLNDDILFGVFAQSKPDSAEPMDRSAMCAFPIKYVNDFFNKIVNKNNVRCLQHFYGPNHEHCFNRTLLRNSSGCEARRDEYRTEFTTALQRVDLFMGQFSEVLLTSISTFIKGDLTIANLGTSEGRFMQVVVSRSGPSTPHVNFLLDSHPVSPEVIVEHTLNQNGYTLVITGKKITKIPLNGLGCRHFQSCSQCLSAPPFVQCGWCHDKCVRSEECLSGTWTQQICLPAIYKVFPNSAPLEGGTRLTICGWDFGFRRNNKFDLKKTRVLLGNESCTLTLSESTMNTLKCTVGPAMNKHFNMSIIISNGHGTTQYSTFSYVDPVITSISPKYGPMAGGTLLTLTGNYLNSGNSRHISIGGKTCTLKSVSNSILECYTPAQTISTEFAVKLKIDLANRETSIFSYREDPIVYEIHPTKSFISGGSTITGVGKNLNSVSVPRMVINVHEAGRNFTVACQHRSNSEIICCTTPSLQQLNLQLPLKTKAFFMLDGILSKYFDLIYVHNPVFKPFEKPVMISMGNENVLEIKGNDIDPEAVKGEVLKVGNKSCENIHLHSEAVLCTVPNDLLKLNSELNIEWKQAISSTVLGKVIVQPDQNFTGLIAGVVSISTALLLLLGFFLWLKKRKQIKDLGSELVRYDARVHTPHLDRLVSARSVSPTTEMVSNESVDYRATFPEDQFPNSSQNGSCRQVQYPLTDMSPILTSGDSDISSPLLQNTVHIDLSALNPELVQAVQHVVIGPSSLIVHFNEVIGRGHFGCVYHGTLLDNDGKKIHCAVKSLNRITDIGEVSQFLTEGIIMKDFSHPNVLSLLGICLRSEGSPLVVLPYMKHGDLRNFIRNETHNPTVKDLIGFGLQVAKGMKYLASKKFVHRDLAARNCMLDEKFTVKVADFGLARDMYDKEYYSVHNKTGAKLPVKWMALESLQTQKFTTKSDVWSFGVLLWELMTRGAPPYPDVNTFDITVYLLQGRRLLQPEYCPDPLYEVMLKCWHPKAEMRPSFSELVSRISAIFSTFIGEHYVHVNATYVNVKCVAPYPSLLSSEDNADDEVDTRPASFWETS
Sequence of Tyrosine-protein kinase Lck (P06239 whole entry): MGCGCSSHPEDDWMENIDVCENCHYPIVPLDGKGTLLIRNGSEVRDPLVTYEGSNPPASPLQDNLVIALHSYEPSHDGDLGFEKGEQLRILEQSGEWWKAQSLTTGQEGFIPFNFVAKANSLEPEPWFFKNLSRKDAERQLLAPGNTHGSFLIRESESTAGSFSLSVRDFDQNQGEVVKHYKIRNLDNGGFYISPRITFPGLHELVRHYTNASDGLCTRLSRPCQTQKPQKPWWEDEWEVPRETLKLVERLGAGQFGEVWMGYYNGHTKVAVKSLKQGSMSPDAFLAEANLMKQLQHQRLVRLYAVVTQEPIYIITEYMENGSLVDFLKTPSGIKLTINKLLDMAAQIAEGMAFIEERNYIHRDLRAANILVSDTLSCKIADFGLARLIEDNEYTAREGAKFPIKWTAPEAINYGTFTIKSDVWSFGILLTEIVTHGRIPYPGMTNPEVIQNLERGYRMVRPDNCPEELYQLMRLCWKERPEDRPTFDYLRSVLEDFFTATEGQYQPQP

Compound COCCNC(=O)c1cccc2cc(Oc3ccnc4cc(OC)c(OC)cc34)ccc12 has an ED50 [1] of 0.04 mg/kg, an IC50 [2] of 20000 nM and a Stability [3] of 125 pmol/mg/h. For the same compound, the bioavailability [4] was 99%, the IC50 [5] was 7200 nM and the IC50 [6] was 25000 nM. The microsomal CLint at 1 µM [7] was 32 µL/min/mg, the Activity [8] was “Active” and the IC50 [9] was 0.64 nM. The Stability [10] was 321 pmol/mg/h, the Tmax [11] was 2 h and the Activity [12] was “Active”. The clearance [13] was 8.87 mL/min/kg, the Vd [14] was 1.13 L/kg and the half-life [15] was 1.6 h. The Stability [16] was 1.6 pmol/mg/h, the IC50 [17] was 275 nM and the Selectivity ratio [18] was >100. It also gave an IC50 [19] of 12 nM, an IC50 [20] of 130 nM and an AUC [21] of 0.52 µM·h. For the same compound, the Cmax [22] was 40 nM, the IC50 [23] was 73 nM and the solubility [24] was > 200 µg/mL. The IC50 [25] was 1140 nM, the AUC(0-inf) [26] was 3770 ng·h/mL and the Activity [27] was “Active”. The Activity [28] was “Active”, the Stability [29] was 353 pmol/mg/h and the Stability [30] was 125 pmol/mg/h. It also gave a microsomal CLint at 1 µM [31] of 48 µL/min/mg, a Cmax [32] of 543 ng/mL and a Stability [33] of 1.6 pmol/mg/h. It also gave a Cp [34] of 0.2 µM and an IC50 [35] of 1200 nM.
In the case of COCCNC(=O)c1cccc2cc(Oc3ncnc4cc(OC)c(OC)cc34)ccc12, the IC50 [2] is reported as 20000 nM, the IC50 [5] is reported as 25000 nM and the IC50 [6] is reported as 8300 nM. For the same compound, the Activity [12] was “Active”, the Selectivity ratio [18] was >100 and the IC50 [19] was 314 nM. For the same compound, the IC50 [20] was 385 nM.
COc1cc2nccc(Oc3ccc4c(C(=O)NC5CC5)cccc4c3)c2cc1C(N)=O gave a half-life [36] of 1.26 h, a Vd [37] of 0.379 L/kg and an IC50 [2] of 20000 nM. It also gave a clearance [38] of 8.47 mL/min/kg, a bioavailability [4] of 39% and an IC50 [5] of 4400 nM. For the same compound, the IC50 [6] was 1800 nM, the microsomal CLint at 1 µM [7] was 12 µL/min/mg and the IC50 [9] was 1.2 nM. For the same compound, the Tmax [11] was 0.67 h, the Selectivity ratio [18] was >100 and the IC50 [19] was 0.37 nM. For the same compound, the IC50 [20] was 185 nM, the AUC(0-inf) [26] was 900 ng·h/mL and the microsomal CLint at 1 µM [31] was 16 µL/min/mg. For the same compound, the Cmax [32] was 715 ng/mL.
